# Experimental data as given in ChEMBL document CHEMBL1158955, “Biologically active metabolites from Xenorhabdus spp., Part 1. Dithiolopyrrolone derivatives with antibiotic activity” (1991).
# Experiments:
# Escherichia coli = experiment: Antimicrobial activity against Escherichia coli K88 BTA 430 after 18 hrs by broth dilution method; format: functional; details: K88 BTA 430, 18 h
# Procedure, shortened: (§1)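 Broth dilution in TS broth in 24-well dishes. Compound dissolved in DMSO and diluted from a starting concentration of 2.5%. Inocula were grown from fresh TS agar plates in TS broth at 37° to A525 0.5, then diluted 10^-4. Incubation was 37° for 18 h. Turbidity was read by eye and confirmed by plating onto TS agar. MIC is the last dilution giving ≤20 colonies.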
# Helicoverpa punctigera [1] = experiment: Insecticidal activity in Heliothis punctigera assessed as mortality by larval feeding assay; format: functional
# Procedure, shortened: (§2)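 Artificial diet set in 24-well plates to 1 cm depth; 30 μl of test material in DMSO spread over the surface, with DMSO-only controls. After drying, one first-instar Heliothis punctigera larva placed per well, 16 wells per dose, and each well closed with a polypropylene ball. Held 7 days at 28°, then scored for mortality and survivors weighed; LC50 derived by probit analysis.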
# Salmonella typhimurium = experiment: Antimicrobial activity against Salmonella Typhimurium BTA 438 after 18 hrs by broth dilution method; format: functional, Salmonella enterica subsp. enterica serovar Typhimurium; details: Salmonella enterica, BTA 438, 18 h; procedure, shortened: as §1
# Pseudomonas aeruginosa = experiment: Antimicrobial activity against Pseudomonas aeruginosa BTA 429 after 18 hrs by broth dilution method; format: functional; details: BTA 429, 18 h; procedure, shortened: as §1
# Staphylococcus aureus = experiment: Antimicrobial activity against Staphylococcus aureus ATCC 6538P after 18 hrs by broth dilution method; format: functional; procedure, shortened: as §1
# Proteus mirabilis = experiment: Antimicrobial activity against Proteus mirabilis BTA 585 after 18 hrs by broth dilution method; format: functional; details: BTA 585, 18 h; procedure, shortened: as §1
# Shigella sonnei = experiment: Antimicrobial activity against Shigella sonnei BTA 431 after 18 hrs by broth dilution method; format: functional; details: BTA 431, 18 h; procedure, shortened: as §1
# Bacillus cereus = experiment: Antimicrobial activity against Bacillus cereus BTA 432 after 18 hrs by broth dilution method; format: functional; details: BTA 432, 18 h; procedure, shortened: as §1
# Helicoverpa punctigera [2] = experiment: Insecticidal activity in Heliothis punctigera assessed as weight reduction at 37.5 ug.cm'-2 relative to control; format: functional; set-up: scale not given: the % may be the effect or the level left
# Procedure, shortened: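 Diet-surface feeding test. Molten artificial diet was poured 1 cm deep in 24-well plates, and test material in DMSO (30 μl) was spread on the surface; controls got DMSO only. Once dry, one first-instar H. punctigera larva was placed per well (16 wells per dose) and the well was capped. After 7 days at 28°, mortality was scored and surviving larvae were weighed.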
# Helicoverpa punctigera [3] = experiment: Insecticidal activity in Heliothis punctigera assessed as mortality at 150 ug.cm'-2 by larval feeding assay; format: functional; procedure, shortened: as §2
# Helicoverpa punctigera [4] = experiment: Insecticidal activity in Heliothis punctigera assessed as mortality at 37.5 ug.cm'-2 by larval feeding assay; format: functional; procedure, shortened: as §2
# Micrococcus luteus = experiment: Antimicrobial activity against Micrococcus luteus BTA 433 after 18 hrs by broth dilution method; format: functional; details: BTA 433, 18 h; procedure, shortened: as §1
# Streptococcus pyogenes = experiment: Antimicrobial activity against Streptococcus pyogenes IMR-RNSH after 18 hrs by broth dilution method; format: functional; procedure, shortened: as §1
# Candida albicans = experiment: Antimicrobial activity against Candida albicans ATCC 10231 after 18 hrs by broth dilution method; format: functional; details: ATCC 10231, 18 h; procedure, shortened: as §1
smiles,measurement,setting,value
CC(C)CCCC(=O)Nc1c2sscc-2[nH]c1=O [XENORHABDIN 2],MIC,Escherichia coli,> 100 µg/mL
same,LC50,Helicoverpa punctigera [1],59.5 ug.cm'-2
same,MIC,Salmonella typhimurium,> 100 µg/mL
same,MIC,Pseudomonas aeruginosa,> 100 µg/mL
same,MIC,Staphylococcus aureus,20 µg/mL
same,MIC,Proteus mirabilis,> 100 µg/mL
same,MIC,Shigella sonnei,> 100 µg/mL
same,MIC,Bacillus cereus,3.13 µg/mL
same,Activity,Helicoverpa punctigera [2],64.7%
same,Activity,Helicoverpa punctigera [3],100%
same,Activity,Helicoverpa punctigera [4],18.8%
same,MIC,Micrococcus luteus,0.156 µg/mL
same,MIC,Streptococcus pyogenes,1.25 µg/mL
same,MIC,Candida albicans,> 100 µg/mL
